From ChEMBL document CHEMBL3045489, “Synthesis, fungicidal activity, and QSAR of a series of 2-dichlorophenyl-3-triazolylpropyl ethers” (J Agric Food Chem, 2000)
Converted amounts (≈) assume the structure as drawn. The source made the active and inactive calls. No cut-off for these calls is given here.

Columns and labels:
Cercospora beticola = assay: Antifungal activity against Cercospora beticola assessed as inhibition of radial growth on potato dextrose; format: functional, organism-based
Procedure, shortened: (§1)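 Radial growth inhibition on potato dextrose or Czapek agar across 100-0.1 mg L-1. ED50 calculated for each compound.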

[1] = molecular target: T1, Lanosterol 14-alpha demethylase (Mycosarcoma maydis) (UniProt P49602); assay: Inhibition of 14alpha-demethylase Ustilago maydis ATCC 14826 assessed as reduction in obtusifoliol at 20 mg/ml (reference value: 0.7%); set-up: scale not given: the % may be the effect or the level left
T1 sequence (whole entry): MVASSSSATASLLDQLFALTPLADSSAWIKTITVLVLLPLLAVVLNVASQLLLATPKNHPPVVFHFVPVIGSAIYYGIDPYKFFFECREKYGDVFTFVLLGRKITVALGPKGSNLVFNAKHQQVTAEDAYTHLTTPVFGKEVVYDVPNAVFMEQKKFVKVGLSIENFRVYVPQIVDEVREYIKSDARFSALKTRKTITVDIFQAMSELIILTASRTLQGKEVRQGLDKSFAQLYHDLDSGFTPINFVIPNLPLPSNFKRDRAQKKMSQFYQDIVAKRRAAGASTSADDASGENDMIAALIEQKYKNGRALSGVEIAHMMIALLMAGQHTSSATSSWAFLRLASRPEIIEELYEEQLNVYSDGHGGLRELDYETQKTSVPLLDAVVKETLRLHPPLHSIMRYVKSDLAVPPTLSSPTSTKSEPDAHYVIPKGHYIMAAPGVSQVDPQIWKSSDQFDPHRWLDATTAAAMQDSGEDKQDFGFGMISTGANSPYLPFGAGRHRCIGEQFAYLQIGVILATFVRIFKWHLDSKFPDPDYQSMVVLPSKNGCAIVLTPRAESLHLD
Procedure, shortened: (§2)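 Actively growing broth cultures of U. maydis ATCC 14826 were incubated 18 h with increasing compound concentrations. Sterols were then extracted and analysed, and 14α-demethyl and 14α-methyl sterols quantified.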

Botrytis cinerea = assay: Antifungal activity against Botryotinia fuckelianaassessed as inhibition of radial growth on potato dextrose; format: functional, organism-based; procedure, shortened: as §1
Podosphaera fuliginea [2] = assay: Fungicidal activity against Podosphaera fuliginea inoculated in […] placed in growth room after 24 hr incubation assessed as direct protection after 6 to 10 days; format: functional
[3] = molecular target: T1, Lanosterol 14-alpha demethylase (Mycosarcoma maydis); assay: Inhibition of 14alpha-demethylase Ustilago maydis ATCC 14826 assessed as reduction in ergosterol at 20 mg/ml (reference value: 61%); set-up: scale not given: the % may be the effect or the level left; procedure, shortened: as §2
[4] = molecular target: T2, Lanosterol 14-alpha demethylase (Mycosarcoma maydis, UniProt P49602); assay: Inhibition of 14alpha-demethylase Ustilago maydis ATCC 14826 assessed as reduction in 14alpha-methylfecosterol; conditions: read-out: I50 (converted); procedure, shortened: as §2
T2 sequence (P49602 whole entry): T1 sequence (whole entry)

Uromyces appendiculatus [5] = assay: Fungicidal activity against Uromyces appendiculatus inoculated in Phaseolus vulgaris placed in growth room after 24 hr incubation assessed as disease cure after 24 hr of inoculation; format: functional
Procedure, shortened: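 Bean rust curative test with the same plants, spray formulation (acetone/water 1:4 with Tween 20), 100 to 0.001 mg L-1 range and U. appendiculatus inoculum (1 × 10^5 spores mL-1). Compound applied 24 h after inoculation. Read-out expressed as MIC.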

[6] = molecular target: T1, Lanosterol 14-alpha demethylase (Mycosarcoma maydis); assay: Inhibition of 14alpha-demethylase Ustilago maydis ATCC 14826 assessed as reduction in eburicol at 20 mg/ml (reference value: 3.4%); set-up: scale not given: the % may be the effect or the level left; procedure, shortened: as §2
Pyrenophora teres = assay: Antifungal activity against Pyrenophora teres assessed as inhibition of radial growth on potato dextrose; format: functional, organism-based
Bipolaris maydis = assay: Antifungal activity against Cochliobolus heterostrophus assessed as inhibition of radial growth on potato dextrose; format: functional, organism-based; procedure, shortened: as §1
Fusarium graminearum = assay: Antifungal activity against Fusarium graminearum assessed as inhibition of radial growth on potato dextrose; format: functional, organism-based; procedure, shortened: as §1
Oculimacula yallundae = assay: Antifungal activity against Oculimacula yallundae assessed as inhibition of radial growth on potato dextrose; format: functional, organism-based; procedure, shortened: as §1
Ustilago maydis [7] = assay: Antifungal activity against Ustilago maydis assessed as inhibition of radial growth on potato dextrose; format: functional, organism-based; conditions: Mycosarcoma maydis
[8] = molecular target: T1, Lanosterol 14-alpha demethylase (Mycosarcoma maydis); assay: Inhibition of 14alpha-demethylase Ustilago maydis ATCC 14826 assessed as reduction in 14alpha-methylfecosterol at 20 mg/ml (reference value: 0.4%); set-up: scale not given: the % may be the effect or the level left; procedure, shortened: as §2
Uromyces appendiculatus [9] = assay: Fungicidal activity against Uromyces appendiculatus inoculated in Phaseolus vulgaris placed in growth room after 24 hr incubation assessed as direct protection after 6 to 10 days; format: functional
Procedure, shortened: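 Bean plants grown at 22 ± 1 °C, 80 ± 10% RH. Compound in acetone/water (1:4 v/v) with Tween 20 (0.4 mg mL-1) was sprayed on leaves until moist at 100 to 0.001 mg L-1. One day later leaves were inoculated with U. appendiculatus uredospores (1 × 10^5 spores mL-1), held 24 h at 22 ± 2 °C and 100% RH, then moved to the growth room. Scored at 6, 8 and 10 days as MIC.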

Ustilago maydis [10] = assay: Antifungal activity against Ustilago maydis sporidia assessed as swollen, multicellular and branched sporidia at 0.25 to 50 mg/ml measured after 18 hr by light microscopy; format: functional, organism-based; conditions: Mycosarcoma maydis
Procedure, shortened: (§3)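 U. maydis sporidia grown in Coursen and Sisler broth and treated at 0.25 to 50 mg mL-1 for 18 h. Cell morphology and division examined by interference contrast (Nomarski) and fluorescence microscopy.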

Ustilago maydis [11] = assay: Antifungal activity against Ustilago maydis sporidia assessed as cell division at 0.25 to 50 mg/ml by light microscopy; format: functional, organism-based; conditions: Mycosarcoma maydis; procedure, shortened: as §3
Podosphaera fuliginea [12] = assay: Fungicidal activity against Podosphaera fuliginea inoculated in […] placed in growth room after 24 hr incubation assessed as disease cure after 24 hr of inoculation; format: functional

C=CCOCC(Cn1cncn1)c1ccc(Cl)cc1Cl (racemic)
EC50 (Cercospora beticola): 0.21 µg/mL (≈ 0.673 µM)
Activity [1]: 20.6%
EC50 (Botrytis cinerea): 1.5 µg/mL (≈ 4.8 µM)
MIC (Podosphaera fuliginea [2]): 30 µg/mL (≈ 96.1 µM)
Activity [3]: 5.1%
IC50 [4]: 1730 nM
MIC (Uromyces appendiculatus [5]): 28 µg/mL (≈ 89.7 µM)
Activity [6]: 61.1%
EC50 (Pyrenophora teres): 1.4 µg/mL (≈ 4.48 µM)
EC50 (Bipolaris maydis): 0.16 µg/mL (≈ 0.512 µM)
EC50 (Fusarium graminearum): 8.5 µg/mL (≈ 27.2 µM)
EC50 (Oculimacula yallundae): 0.29 µg/mL (≈ 0.929 µM)
EC50 (Ustilago maydis [7]): 0.22 µg/mL (≈ 0.705 µM)
Activity [8]: 8.8%
MIC (Uromyces appendiculatus [9]): 200 µg/mL (≈ 641 µM)

FC(F)C(F)(F)OCC(Cn1cncn1)c1ccc(Cl)cc1Cl (stereo not drawn) [TETRACONAZOLE]
EC50 (Cercospora beticola): 0.12 µg/mL (≈ 0.322 µM)
EC50 (Botrytis cinerea): 1.2 µg/mL (≈ 3.22 µM)
MIC (Podosphaera fuliginea [2]): 0.05 µg/mL (≈ 0.134 µM)
Activity (Ustilago maydis [10]): Active
Activity (Ustilago maydis [11]): Active
MIC (Uromyces appendiculatus [5]): 25 µg/mL (≈ 67.2 µM)
MIC (Podosphaera fuliginea [12]): 0.9 µg/mL (≈ 2.42 µM)
EC50 (Pyrenophora teres): 0.4 µg/mL (≈ 1.07 µM)
EC50 (Bipolaris maydis): < 0.1 µg/mL
EC50 (Fusarium graminearum): 4 µg/mL (≈ 10.7 µM)
EC50 (Oculimacula yallundae): 0.45 µg/mL (≈ 1.21 µM)
EC50 (Ustilago maydis [7]): 0.25 µg/mL (≈ 0.672 µM)
MIC (Uromyces appendiculatus [9]): 25 µg/mL (≈ 67.2 µM)
